Key:
LT12 tumor cell line [1] = experiment: Antiproliferative activity against LT12 phenotype LT12 MDR tumor cell line; format: functional, cell-based; settings: Rattus norvegicus
L1210 [2] = experiment: Antiproliferative activity against L1210 phenotype L1210 VCR tumor cell line; format: functional, cell-based; settings: Mus musculus
L1210 [3] = experiment: Antiproliferative activity against L1210 tumor cell line; format: functional, cell-based; settings: Mus musculus
P388/ADR = experiment: Antiproliferative activity against P388 phenotype P388 ADR tumor cell line; format: functional, cell-based; settings: Mus musculus
LT12 tumor cell line [4] = experiment: Antiproliferative activity against LT12 tumor cell line; format: functional, cell-based; settings: Rattus norvegicus
P388 (Mus musculus) = experiment: Antiproliferative activity against P388 tumor cell line
NCI-H460 [5] = experiment: Tested for induction of cellular death in Human lung H-460 tumor cell line in Propidium Iodide Monolayer Assay; format: functional, cell-based
How it was run: (§1)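 Propidium iodide monolayer assay: cells seeded at 1 × 10^5 or 5 × 10^4 cells/mL, 24 h recovery, drug in triplicate for 3–6 days by doubling time; PI 25 μg/mL added, fluorescence (ex 530/em 620 nm) read before and after freezing at −18 °C for 24 h; viable cells from the difference; % T/C versus concentration.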

MAXF401 cell line = experiment: Tested for induction of cellular death in Human breast 401NL tumor cell line in Propidium Iodide Monolayer Assay; format: functional, cell-based; how it was run: as §1
MCF7 = experiment: Tested for induction of cellular death in Human breast MCF-7 tumor cell line in Propidium Iodide Monolayer Assay; format: functional, cell-based; how it was run: as §1
LXFL 529 = experiment: Tested for induction of cellular death in Human lung LXF 529L tumor cell line in Propidium Iodide Monolayer Assay; format: functional, cell-based; how it was run: as §1
[6] = tested on: Lung LXF 629L tumor cell line; experiment: Tested for induction of cellular death in Human lung LXF 629L tumor cell line in Propidium Iodide Monolayer Assay; format: functional, cell-based; how it was run: as §1
SF-268 [7] = experiment: Tested for induction of cellular death in Human ZNS SF-268 tumor cell line in Propidium Iodide Monolayer Assay; format: functional, cell-based; how it was run: as §1
RXF 944 = experiment: Tested for induction of cellular death in Human renal RXF 944L tumor cell line in Propidium Iodide Monolayer Assay; format: functional, cell-based; how it was run: as §1
K562 = experiment: In vitro inhibitory concentration against human chronic myelogenous leukemia K562 cell growth; format: functional, cell-based
Tubulin [8] = target: T1, Tubulin (Sus scrofa, UniProt P02554+P02550); experiment: In vitro inhibition of maximum porcine tubulin assembly rate after 20 min at 37 degrees C; format: functional
Sus scrofa [9] = species on record: Sus scrofa; experiment: In vitro inhibitory concentration against tubulin assembly; format: functional
KB = experiment: Cytotoxic activity against cellular metabolic activity of Cervix KB/HeLa tumor cell line using XTT proliferation assay after incubation with the compound for 48 h; format: functional, cell-based; settings: Homo sapiens
SF-268 [10] = experiment: Cytotoxic activity against cellular metabolic activity of Glioma SF-268 tumor cell line using XTT proliferation assay after incubation with the compound for 48 h; format: functional, cell-based; settings: Homo sapiens, SF-268, 48 h
RKO [11] = experiment: Cytotoxic activity against human colon adenocarcinoma RKO cells with ectopic inducible expression of cyclin-dependent kinase inhibitor p27kip1; format: functional, cell-based
RKO [12] = experiment: Cytotoxic activity against human colon adenocarcinoma RKO cells without ectopic inducible expression of cyclin-dependent kinase inhibitor p27kip1; format: functional, cell-based
SK-OV-3 = experiment: Cytotoxic activity against cellular metabolic activity of Ovary SKOV3 tumor cell line using XTT proliferation assay after incubation with the compound for 48 h; format: functional, cell-based; settings: Homo sapiens, SK-OV-3, 48 h
NCI-H460 [13] = experiment: Cytotoxic activity against cellular metabolic activity of Lung NCI-H460 tumor cell line using XTT proliferation assay after incubation with the compound for 48 h; format: functional, cell-based; settings: Homo sapiens, NCI-H460, 48 h
How it was run: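 NCI-H460 human lung tumor cells seeded at 1 × 10^3 cells/well in microtiter plates and exposed to a range of compound concentrations for 48 h. Proliferation read as cellular metabolic activity by XTT. At least two replicates (n = 2); IC50 obtained from dose–response curves by nonlinear regression.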

Tubulin [14] = target: T1, Tubulin; experiment: In vitro inhibitory concentration required to displace [3H]colchicine from its binding site on tubulin; format: protein assay
HeLa (Homo sapiens) = experiment: Effective concentration required to arrest propidium iodide stained KB/HeLa cells in G2/M phase
Sus scrofa [15] = species on record: Sus scrofa; experiment: Concentration required to inhibit Microtubule assembly compared to colchicine using EM studies; format: functional
Tubulin [16] = target: T1, Tubulin; experiment: In vitro inhibitory concentration required to displace [3H]colchicine from its binding site on Tubulin; format: protein assay
How it was run: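 Streptavidin-coated yttrium SPA beads were then added and bound radioactivity measured by scintillation counting. IC50 was derived by nonlinear regression.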

Structure (SMILES) | IC50 (LT12 tumor cell line [1]) [nM] | IC50 (L1210 [2]) [nM] | IC50 (L1210 [3]) [nM] | IC50 (P388/ADR) [nM] | IC50 (LT12 tumor cell line [4]) [nM] | IC50 (P388 (Mus musculus)) [nM] | IC50 (NCI-H460 [5]) [nM] | IC50 (MAXF401 cell line) [nM] | IC50 (MCF7) [nM] | IC50 (LXFL 529) [nM] | IC50 [6] [nM] | IC50 (SF-268 [7]) [nM] | IC50 (RXF 944) [nM] | IC50 (K562) [nM] | IC50 (Tubulin [8]) [nM] | IC50 (Sus scrofa [9]) [nM] | IC50 (KB) [nM] | IC50 (SF-268 [10]) [nM] | IC50 (RKO [11]) [nM] | IC50 (RKO [12]) [nM] | other results
CC[C@]1(O)C[C@@H]2CN(CCc3c([nH]c4ccccc34)[C@@](C(=O)OC)(c3cc4c(cc3OC)N(C)[C@H]3[C@@](O)(C(N)=O)[C@H](O)[C@]5(CC)C=CCN6CC[C@]43[C@@H]65)C2)C1 [VINDESINE] | 260 | > 5000 | 20 | 1100 | 1 | 10 | – | – | – | – | – | – | – | – | – | – | – | – | – | – | –
COc1cc(C=C2c3ccccc3C(=O)c3ccccc32)ccc1O | – | – | – | – | – | – | 2360 | 1510 | 2520 | 3230 | 2070 | 2970 | 2830 | 1400 | 630 | < 1000 | – | – | – | – | –
COc1cc2c(c(OC)c1OC)-c1ccc(OC)c(=O)cc1[C@@H](NC(C)=O)CC2 [COLCHICINE] | – | – | – | – | – | – | – | – | – | – | – | – | – | 20 | – | – | 30 | 50 | > 10000 | 20 | IC50 (SK-OV-3): 50 nM; IC50 (NCI-H460 [13]): 70 nM
COc1cccc(C=C2c3ccccc3C(=O)c3ccccc32)c1O | – | – | – | – | – | – | 3330 | 20 | 800 | 4450 | 2020 | 980 | 360 | 730 | 910 | < 1000 | – | – | – | – | –
COc1ccc(C=C2c3ccccc3C(=O)c3ccccc32)c(OC)c1O | 90 | 70 | 50 | 110 | 120 | 80 | 150 | < 10 | 1850 | 70 | 50 | 40 | < 10 | 250 | 430 | 430 | 50 | 60 | > 9000 | 50 | IC50 (SK-OV-3): 60 nM; IC50 (Tubulin [14]): 220 nM; IC50 (NCI-H460 [13]): 60 nM; EC50 (HeLa (Homo sapiens)): 234 nM
COc1ccc(C=C2c3ccccc3C(=O)c3ccccc32)cc1 | – | – | – | – | – | – | 500 | 300 | 560 | 260 | 130 | 890 | 700 | 60 | 760 | < 1000 | – | – | – | – | –
CC(=O)O[C@H]1C(=O)[C@@]2(C)[C@H]([C@H](OC(=O)c3ccccc3)[C@]3(O)C[C@H](OC(=O)[C@H](O)[C@@H](NC(=O)c4ccccc4)c4ccccc4)C(C)=C1C3(C)C)[C@]1(OC(C)=O)CO[C@@H]1C[C@@H]2O [PACLITAXEL] | 400 | > 5000 | 60 | > 5000 | 6 | 40 | – | – | – | – | – | – | – | – | – | – | 10 | 10 | > 3000 | 10 | IC50 (SK-OV-3): 10 nM; IC50 (NCI-H460 [13]): 10 nM; EC50 (HeLa (Homo sapiens)): 54 nM
COc1ccc(C=C2c3ccccc3C(=O)c3ccccc32)c(O)c1 | – | – | – | – | – | – | – | – | – | – | – | – | – | 70 | 1200 | 1200 | – | – | – | – | –
COc1cccc2c1C(=O)c1c(O)c3c(c(O)c1C2=O)C[C@@](O)(C(=O)CO)C[C@@H]3O[C@H]1C[C@H](N)[C@H](O)[C@H](C)O1 [DOXORUBICIN] | – | – | – | – | – | – | 1720 | 10 | – | 30 | 70 | – | 60 | 10 | – | – | – | – | – | – | –
COc1ccc(C=C2c3ccccc3C(=O)c3ccccc32)cc1O | 190 | 130 | 140 | 260 | 320 | 160 | < 10 | < 10 | < 10 | 520 | < 10 | 30 | < 10 | 20 | 670 | 670 | 90 | 50 | > 9000 | 60 | IC50 (SK-OV-3): 50 nM; IC50 (Sus scrofa [15]): 700 nM; IC50 (Tubulin [16]): 370 nM; IC50 (NCI-H460 [13]): 70 nM; EC50 (HeLa (Homo sapiens)): 206 nM
COc1cc(C=C2c3ccccc3C(=O)c3ccccc32)cc(OC)c1O | – | – | – | – | – | – | 3090 | 240 | 4130 | 7490 | 720 | 620 | 150 | 170 | 630 | < 1000 | – | – | – | – | –
COC(=O)Nc1nc2cc(C(=O)c3cccs3)ccc2[nH]1 [NOCODAZOLE] | 50 | 70 | 60 | 50 | 300 | 70 | – | – | – | – | – | – | – | – | – | – | 140 | 300 | > 10000 | 110 | IC50 (SK-OV-3): 170 nM; IC50 (NCI-H460 [13]): 150 nM; EC50 (HeLa (Homo sapiens)): 82 nM
O=C1c2ccccc2C(=Cc2ccc(O)c(O)c2)c2ccccc21 | – | – | – | – | – | – | < 10 | 210 | 40 | 1620 | 260 | 1160 | 30 | 60 | 1800 | – | – | – | – | – | –
